Screening results: PubChem BioAssay, several laboratories
Jurkat viability = cytotoxic compounds reducing Jurkat cell viability; 56,000 tested, 1.2% active; inhibition, % at 4 µM; Jurkat E6.1 viability, ATP luminescence, 48 h; AID 463;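 active means inhibition above the mean inhibition of all tested compounds plus 3 SD, cut at about 28% in these data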
H69AR growth 86K = growth inhibitors of human H69AR lung tumor cells. H69AR lung tumor viability, ATP luminescence, 72 h; active compounds read low. viability, % at 10 µM. 85,000 tested, 6% active;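 active means viability at or below 40%; inactive means viability above 40%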;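 further: multidrug resistant small cell line overexpressing MRP-1 efflux transporter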
Lung fibro prol = blocks proliferation of human lung fibroblasts. LL 47 human lung fibroblast viability, ATP luminescence; active compounds read low. AID 719. 85,000 tested, 1.1% active. viability, % at 10 µM;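 active means viability at or below 50% in the single dose screen; inactive means viability above 50%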;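 further: compound exposure lasted 72 h before the ATP readout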
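Material: human lung fibroblast line LL 47, low passage; Evaluation: viability percentage against median untreated-cell control; Buffer or medium: 15% FBS in IMEM; Incubation: 72 h compound exposure at 37 °C after overnight plating; Dosing: 0.1% DMSO in all compound wells; Measured by: CellTiter-Glo luminescence.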
HUVEC inhibit = human endothelial cell proliferation inhibition; viability, % at 10 µM (by protocol); HUVEC proliferation, CellTiter-Glo luminescence, 72 h; active compounds read low; 86,000 tested, 1.1% active;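 active means viability at or below 30%; inactive means viability above 30%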
Numbers stand for hits; - = inactive; . = no result given. Sampled rows, rich in hits. Any-hit rate of the full collection: about 6.4%.

SMILES	Jurkat viability	H69AR growth 86K	Lung fibro prol	HUVEC inhibit
CCc1ccc(NC(=O)N(C2CCCCC2)C(C)c2cccnc2)cc1 (configuration not stated)	.	-	-	-
CCOC(=O)CSc1ncnc2c1cnn2-c1ccccc1	-	-	-	-
N#Cc1c(Sc2ncc(C(F)(F)F)cc2Cl)nsc1C/C=N\OCc1ccccc1Br	.	-	-	-
CCC(C)NC(=O)c1c(C)cc(=O)oc1C (configuration not stated)	.	-	-	-
Cc1cccc(N2C(=O)CC(Sc3nnc(C)s3)C2=O)c1 (configuration not stated)	.	-	-	-
COc1ccc(C2N(c3cc(Cl)ccc3OC)C(=O)C3CCCN32)cc1 (configuration not stated)	-	-	-	-
Cc1cc2c(cc(C(=O)OCC(=O)NCc3cccs3)n2C(C)C)o1	64	27	-	-
CCOc1ccc(N2CC(C(=O)Nc3ccccc3N3CCOCC3)CC2=O)cc1 (configuration not stated)	.	-	-	-
Cc1ccn(C(=O)c2cc3c(C)nn(-c4ccccc4)c3s2)n1	.	-	-	-
CC1CCCN(C(=O)c2ccc(S(=O)(=O)N3CCC(c4nc5ccccc5s4)CC3)cc2)C1 (configuration not stated)	.	32	-	-
COC(=O)C1CCN(C(=O)C2CCCCC2)CC1	-	-	-	-
N#Cc1cc(C(=O)c2cc(Br)ccc2O)cn(C2CCCCC2)c1=O	.	13	-	-
Cc1nn(CC(=O)Nc2ccc3c(c2)oc2ccccc23)c(=O)c2ccccc12	-	3.3	-	-
CCOC(=O)c1[nH]c(C)c(C(=O)Nc2ccccc2C)c1C	78.6	26.0	-	-
CCCN(CCC)CC(=O)Nc1cccc2c1OCO2	.	-	-	-
Cc1cc(/C=N/n2cnnc2)c(C)n1-c1ccc(OCc2ccc(F)cc2)cc1	45	19	-	-
Cc1cc(C(=O)CSc2nnc(-c3ccco3)o2)c(C)n1CC1COc2ccccc2O1 (configuration not stated)	-	-	-	-
COc1ccccc1-c1nnc(Nc2nc3c(OC)cccc3s2)o1	86.7	.	.	.
Cc1ccc(CNc2nc3ccccc3n3nnnc23)cc1	-	29.6	-	-
Cc1cc(OC(=O)N2CCOCC2)cc(C)c1Cl	-	-	-	-
Cc1cc(C)c(S(=O)(=O)N(C2=NCCS2)S(=O)(=O)c2c(C)cc(C)cc2C)c(C)c1	.	22.3	-	-
CCOC(=O)c1cc2sccc2n1CC(=O)N1c2ccccc2CC1C (configuration not stated)	.	4.7	-	12
N#CC1=C(c2ccccc2)N=P(N2CCOCC2)(N2CCOCC2)N=C1N1CCOCC1	.	-	-	-
O=C1c2ccccc2C(O)(Cc2ccccc2)N1c1ccc2c(c1)OCO2 (configuration not stated)	-	-	-	-
C=CCn1c(SCc2c(C)noc2C)nc2sc3c(c2c1=O)CCCCC3	-	-	-	-
SMILES	Jurkat viability	H69AR growth 86K	Lung fibro prol	HUVEC inhibit
CCC1(C)Cc2c(sc3c2c(=O)n(C)c2nnc(SCC(=O)c4ccccc4)n32)CO1 (configuration not stated)	-	4.2	35	-
CNCCCOc1ccc(C(C)(C)c2ccccc2)cc1	.	9.9	-	-
CCS(=O)(=O)c1ccc2oc(SCC(=O)NC(C)C3CC4CCC3C4)nc2c1 (configuration not stated)	.	-	-	-
COc1cccc(-n2c(C)nnc2SCC(=O)Nc2ccccc2N2CCOCC2)c1	-	-	-	-
CCn1ncc(C2=NOC(C(=O)Nc3ccc(C)cc3)C2)c1C (configuration not stated)	.	-	-	-
CCc1ccc2c(c1)c1nc(C)sc1n2CC	-	-	-	-
CCOC(=O)c1cc2c(n(-c3ccccc3)c1=O)CC(C)(C)CC2=O	-	36	-	-
CCN1CCN(c2ncc3c(n2)CC(c2ccc(OC)c(OC)c2)CC3=O)CC1 (configuration not stated)	-	19.0	-	-
Cc1csc(SCCn2c(N3CCN(c4ccccc4)CC3)nc3c2c(=O)[nH]c(=O)n3C)n1	-	-	-	-
Cc1cc(C)cc(Nc2ncc3c(n2)CC(c2ccco2)CC3=O)c1 (configuration not stated)	-	-	-	-
Cn1ncc(N=Cc2c(O)ccc3ccccc23)c1C(=O)N1CCOCC1	.	-	-	-
O=C(Nc1nnc(-c2ccccc2Cl)o1)c1nc2ccccc2s1	.	28.3	-	-
O=C(OCC(=O)N1CCN(C(=O)c2ccco2)CC1)c1cc(-c2ccc(Cl)c(Cl)c2Cl)nc2ccccc12	.	0.9	-	6.3
Cc1cc(N2CCCCC2)nc(NCc2ccccc2)n1	.	16	-	-
COc1cc(C)c(CNc2ccc(OC)c(OC)c2)cc1C	-	36	.	-
COc1ccc(C(CNC(=O)C2CC(=O)N(Cc3ccc(C)cc3)C2)N(C)C)cc1 (configuration not stated)	.	-	-	-
COc1ccccc1OCc1nc2c3c(-c4ccccc4)c(-c4ccccc4)oc3ncn2n1	-	25.3	-	-
O/N=C1\CC/C(=N\O)c2nn(-c3ccccc3Cl)nc21	-	.	47.4	-
Cc1ccc(-c2cc(C(F)F)n3ncc(C(=O)N4CCN(c5cccc(C)c5C)CC4)c3n2)cc1	.	-	-	-
N#CC1=C(N)C(C#N)(C#N)C(c2cccnc2)C2CC(c3ccccc3)CC=C12 (configuration not stated)	.	1.6	44	5.9
CCOc1ccc(OCCOc2ncnc3ccccc23)cc1	.	-	-	-
COc1ccc(OC)c(N=c2oc3c(OC)cccc3cc2C(=O)NCc2ccco2)c1	-	-	-	-
Cc1noc(C)c1CSc1nnc2n(-c3ccccc3)c(=O)c3ccccc3n12	-	-	-	-
COC(=O)c1cc(Br)c(=O)n(CCc2ccccc2)c1	-	-	-	-
CCOc1ccc(N2C(=O)CN=C2Nc2ccccc2F)cc1	.	-	-	-
SMILES	Jurkat viability	H69AR growth 86K	Lung fibro prol	HUVEC inhibit
COc1ccc(C(=O)COc2ccccc2N2C(=O)C3C4C=CC(C4)C3C2=O)cc1 (configuration not stated)	.	-	-	-
COC(=O)c1cc(=O)n(CCc2ccc(OC)cc2)c(=Nc2ccc(F)c(Cl)c2)s1	.	1.7	-	22
COc1ccc(-n2c(SCC(=O)Nc3sc4c(c3C#N)CCCC4)nnc2-c2ccccc2OC)cc1	.	-	-	-
N=C1N(/N=C/c2ccccc2)C(=Nc2ccccc2)C(=S)N1c1ccccc1	.	1.6	-	-
Cc1ccc(NC(=O)/C(=C/c2cccc([N+](=O)[O-])c2)NC(=O)C2CCCCC2)c(C)c1	.	27	9.6	-
COc1cc(NC(=O)c2ccco2)c(OC)cc1NC(=O)c1cc(OC)c(OC)c(OC)c1	-	24	-	-
CCN=c1scc(-c2ccco2)n1/N=C/c1ccc(O)cc1	.	40	-	-
CC(Oc1ccc(Cl)cc1Cl)c1nc(-c2ccc(NC(=O)c3ccccn3)cc2)no1 (configuration not stated)	.	28.6	-	-
Cc1cc(NC(=O)C2C3C(=O)N(CC4CCCO4)C(C(=O)NCc4ccccc4)C34C=CC2(C)O4)no1 (configuration not stated)	.	-	-	-
Clc1ccsc1-c1csc(-c2cccnc2)n1	.	17.1	-	-
CCOC(=O)c1nc(Nc2ccc(C(=O)O)cc2)c2ccccc2n1	-	-	-	-
CC(=O)C1=C(C)NC(SCC(=O)c2ccccc2)=C(C#N)C1CC(C)C (configuration not stated)	-	-	-	-
